# From article PMC11995402 (ACS infectious diseases, 2025)
# Where two headings read alike, the source gives them in different places.
# Tests used:
# [1] = test system: HepG2 cells; test: HepG2 MTT viability assay; conditions: read-out: HEPG2 cells CC50 μM (95% CI) 24 h; MTT viability, 24 h
# [2] = test system: T. muris; test: adult whipworm whole-worm motility inhibition assay; type: cell-based, Trichuris muris; conditions: for IC50: motility
# [3] = test system: A. ceylanicum; test: adult hookworm whole-worm motility inhibition assay; type: cell-based, Ancylostoma ceylanicum; conditions: motility
# [4] = test system: A. ceylanicum; test: in vivo efficacy in A. ceylanicum-infected hamsters; conditions: 100 mg/kg/day for three days, oral
# [5] = molecular target: PIM-3 (Homo sapiens, UniProt Q86V86); test: SelectScreen kinase panel, PIM-3; type: biochemical; conditions: 500 nM
# [6] = molecular target: AAK1 (Homo sapiens, UniProt Q2M2I8); test: SelectScreen kinase panel, AAK1; type: biochemical; conditions: 500 nM
# [7] = molecular target: T1, STK17A (Homo sapiens, UniProt Q9UEE5); test: SelectScreen kinase panel, STK17A; type: biochemical; conditions: 500 nM
# T1 sequence (Q9UEE5 1-414): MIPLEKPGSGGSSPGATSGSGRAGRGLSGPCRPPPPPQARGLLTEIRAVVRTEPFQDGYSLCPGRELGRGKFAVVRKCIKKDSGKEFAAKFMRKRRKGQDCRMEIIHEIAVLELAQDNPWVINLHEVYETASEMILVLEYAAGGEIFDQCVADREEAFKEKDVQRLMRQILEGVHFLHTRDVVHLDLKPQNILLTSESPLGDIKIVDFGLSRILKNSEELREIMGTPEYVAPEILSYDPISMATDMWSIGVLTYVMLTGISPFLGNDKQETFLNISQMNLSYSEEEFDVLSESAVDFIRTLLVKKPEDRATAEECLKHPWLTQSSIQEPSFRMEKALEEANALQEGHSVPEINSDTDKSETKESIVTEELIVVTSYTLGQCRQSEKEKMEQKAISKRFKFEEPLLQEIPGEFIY
# [8] = test system: MDR1-MDCK II cells; conditions: MDCK-MDR1
# [9] = molecular target: T2, GSG2 (haspin) (Homo sapiens, UniProt Q8TF76); test: SelectScreen kinase panel, GSG2; type: biochemical; conditions: 500 nM
# T2 sequence (Q8TF76 1-798): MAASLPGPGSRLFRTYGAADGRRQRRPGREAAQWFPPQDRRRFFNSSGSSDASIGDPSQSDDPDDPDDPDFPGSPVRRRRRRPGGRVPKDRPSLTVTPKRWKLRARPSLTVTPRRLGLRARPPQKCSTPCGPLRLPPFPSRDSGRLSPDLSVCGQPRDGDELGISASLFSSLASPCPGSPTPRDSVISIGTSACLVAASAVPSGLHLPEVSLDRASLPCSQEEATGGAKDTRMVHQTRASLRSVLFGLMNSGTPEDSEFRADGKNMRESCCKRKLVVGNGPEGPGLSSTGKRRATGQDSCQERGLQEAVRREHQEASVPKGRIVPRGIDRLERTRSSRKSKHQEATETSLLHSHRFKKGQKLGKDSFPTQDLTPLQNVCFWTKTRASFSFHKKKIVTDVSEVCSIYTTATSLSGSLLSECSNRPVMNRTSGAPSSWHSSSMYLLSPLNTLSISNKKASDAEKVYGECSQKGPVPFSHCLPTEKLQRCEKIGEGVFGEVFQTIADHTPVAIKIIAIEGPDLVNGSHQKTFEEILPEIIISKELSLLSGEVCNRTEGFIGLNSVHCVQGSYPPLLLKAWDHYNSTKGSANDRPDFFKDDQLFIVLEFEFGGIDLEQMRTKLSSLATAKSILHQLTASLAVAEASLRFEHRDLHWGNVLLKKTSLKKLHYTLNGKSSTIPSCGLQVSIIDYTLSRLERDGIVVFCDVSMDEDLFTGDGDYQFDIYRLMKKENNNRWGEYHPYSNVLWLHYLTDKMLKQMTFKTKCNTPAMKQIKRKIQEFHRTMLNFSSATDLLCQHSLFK
# [10] = test system: T. muris; parameters: species or system mice; conditions: mouse, in vivo, po, 100 mg/kg/day
# [11] = kinetic solubility in simulated gastric and intestinal fluid; type: physicochemical
# [12] = test system: whipworms; test: whipworm motility recovery after drug removal; type: cell-based; conditions: 60 μM for 24 h, motility recorded 4 and 24 h after removal
# Procedure, shortened: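 Adult T. muris harvested 35 days post-inoculation from Stat6−/− mice, one worm per well in RPMI 1640 (pH 7.2) with 5% FBS, penicillin, streptomycin and amphotericin, at 37 °C and 5% CO2. Worms were exposed to test compound for 24 h, washed, and moved to fresh drug-free medium. Motility inhibition was scored relative to DMSO (0%) after exposure and again 4 and 24 h later.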
# [13] = molecular target: T3, MAPK15 (ERK7) (Homo sapiens, UniProt Q8TD08); test: SelectScreen kinase panel, MAPK15; type: biochemical; conditions: 500 nM
# T3 sequence (Q8TD08 1-544): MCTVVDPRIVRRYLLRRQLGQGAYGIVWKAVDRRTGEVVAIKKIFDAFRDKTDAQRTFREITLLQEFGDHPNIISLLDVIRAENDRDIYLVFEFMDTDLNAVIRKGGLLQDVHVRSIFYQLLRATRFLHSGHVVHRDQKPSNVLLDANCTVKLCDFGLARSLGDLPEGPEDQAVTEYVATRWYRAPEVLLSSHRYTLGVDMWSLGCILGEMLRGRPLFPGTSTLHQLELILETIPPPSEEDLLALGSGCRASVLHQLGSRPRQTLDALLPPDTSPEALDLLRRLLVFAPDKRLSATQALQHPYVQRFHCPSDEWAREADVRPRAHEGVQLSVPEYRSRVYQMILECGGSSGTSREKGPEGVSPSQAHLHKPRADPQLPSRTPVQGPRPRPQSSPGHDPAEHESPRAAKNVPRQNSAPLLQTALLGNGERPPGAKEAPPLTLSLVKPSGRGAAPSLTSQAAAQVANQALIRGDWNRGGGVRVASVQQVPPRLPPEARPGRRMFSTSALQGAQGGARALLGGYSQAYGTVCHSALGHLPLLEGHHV
# [14] = molecular target: T4, MYLK4 (Homo sapiens, UniProt Q86YV6); test: SelectScreen kinase panel, MYLK4; type: biochemical; conditions: 500 nM
# T4 sequence (Q86YV6 1-388): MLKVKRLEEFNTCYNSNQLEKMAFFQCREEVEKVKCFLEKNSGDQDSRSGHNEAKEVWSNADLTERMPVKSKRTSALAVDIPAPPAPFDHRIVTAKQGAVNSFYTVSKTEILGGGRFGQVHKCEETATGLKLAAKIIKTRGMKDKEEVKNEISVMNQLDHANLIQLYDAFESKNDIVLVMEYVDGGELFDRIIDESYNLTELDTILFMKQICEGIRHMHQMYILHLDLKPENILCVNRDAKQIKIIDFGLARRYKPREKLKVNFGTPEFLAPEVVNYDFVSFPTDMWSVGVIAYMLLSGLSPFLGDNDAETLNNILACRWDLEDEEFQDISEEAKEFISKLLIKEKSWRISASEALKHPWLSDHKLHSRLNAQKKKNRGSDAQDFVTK
# Chain of AAK1 (Q2M2I8 whole entry): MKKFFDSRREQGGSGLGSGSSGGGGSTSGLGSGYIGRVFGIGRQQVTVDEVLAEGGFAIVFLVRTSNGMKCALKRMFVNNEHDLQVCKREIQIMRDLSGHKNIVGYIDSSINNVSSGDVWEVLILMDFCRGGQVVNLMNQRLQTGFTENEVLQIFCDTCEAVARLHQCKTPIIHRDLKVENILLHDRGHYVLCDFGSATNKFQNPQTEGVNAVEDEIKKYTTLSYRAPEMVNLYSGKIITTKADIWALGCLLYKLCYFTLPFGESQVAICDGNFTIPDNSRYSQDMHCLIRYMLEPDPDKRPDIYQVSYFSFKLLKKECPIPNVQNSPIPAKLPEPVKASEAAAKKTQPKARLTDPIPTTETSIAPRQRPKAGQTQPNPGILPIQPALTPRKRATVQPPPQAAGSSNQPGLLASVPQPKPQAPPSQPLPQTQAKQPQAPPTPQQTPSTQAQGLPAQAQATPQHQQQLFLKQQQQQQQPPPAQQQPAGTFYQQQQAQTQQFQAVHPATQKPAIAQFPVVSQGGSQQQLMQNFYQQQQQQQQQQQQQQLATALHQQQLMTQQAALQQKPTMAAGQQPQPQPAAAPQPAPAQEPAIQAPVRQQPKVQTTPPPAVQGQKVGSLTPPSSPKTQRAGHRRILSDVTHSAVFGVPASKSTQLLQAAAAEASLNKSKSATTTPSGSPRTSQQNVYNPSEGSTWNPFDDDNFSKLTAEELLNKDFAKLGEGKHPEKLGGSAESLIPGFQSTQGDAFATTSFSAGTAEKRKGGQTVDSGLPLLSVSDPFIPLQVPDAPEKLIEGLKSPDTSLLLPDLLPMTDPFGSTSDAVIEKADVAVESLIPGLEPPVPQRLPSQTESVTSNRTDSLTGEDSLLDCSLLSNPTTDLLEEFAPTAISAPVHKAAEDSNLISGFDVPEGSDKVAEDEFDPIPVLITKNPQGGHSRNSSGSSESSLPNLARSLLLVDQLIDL
smiles,measurement,setting,value
CN1CCCN(C(=O)c2cccc(-c3ccc(/C=C4/C(=O)Nc5ccc(Cl)cc54)o3)c2)CC1 [CX-6258],CC50,[1],37.5 µM
same,worm motility inhibition (in words),"[2]; adult T. muris, 30 μM (Figure 1)",excellent inhibition
same,motility inhibition,"[2]; adult T. muris, 30 μM, relative to DMSO controls",100%
same,IC50,"[2]; read-out: T. muris IC50 μM (95% CI) 24 h, 24 h",17.8 µM
same,IC50,"[2]; read-out: T. muris IC50 μM (95% CI) 48 h, 48 h",14.7 µM
same,IC50,"[3]; read-out: A. ceylanicum IC50 μM (95% CI) 24 h, 24 h",31.6 µM
same,IC50,"[3]; read-out: A. ceylanicum IC50 μM (95% CI) 48 h, 48 h",5.5 µM
same,reduction of egg number or worm burden (in words),[4],did not reduce egg number or worm burden
same,kinase inhibition PIM-3,[5],over 80%
same,kinase inhibition AAK1,[6],over 80%
same,kinase inhibition STK17A,[7],over 80%
same,Rank Papp,[8],low
same,mean Papp A to B,[8],0.049 10^−6 cm/s
same,mean Papp B to A,[8],0.0897 10^−6 cm/s
same,mean solution recovery % A to B,[8],5.4%
same,mean solution recovery % B to A,[8],20.2%
same,kinase inhibition GSG2 (haspin),[9],over 80%
same,"health, vitality and body weight of treated animals",[10],"did not affect the visually observed health and vitality of treated animals, nor were any changes in body weight"
same,kinetic solubility μM,[11]; SGF (pH = 1.2),151 µM
same,kinetic solubility μg/mL,[11]; SGF (pH = 1.2),69.7 µg/mL
same,times more soluble in SGF than in SIF,[11]; SGF pH 1.2 versus SIF pH 6.8,approximately 30 times
same,kinetic solubility μM,[11]; SIF (pH = 6.8),5.05 µM
same,kinetic solubility μg/mL,[11]; SIF (pH = 6.8),2.33 µg/mL
same,recovery of whipworm motility after removing the drug,[12],no recovery in whipworm motility
same,kinase inhibition MAPK15 (ERK7),[13],over 80%
same,kinase inhibition MYLK4,[14],over 80%
